ChEMBL document CHEMBL3822382 (Eur J Med Chem, 2016)
The source made the active and inactive calls. No cut-off for these calls is given here.

Assays:
1411HP [1] = experiment: Vascular disrupting activity against multidrug resistant human 1411HP cells xenografted in athymic nude mouse assessed as hemorrhage at 100 mg/kg, ip after 24 hrs by hematoxylin and eosin staining based microscopic analysis; assay type: functional, organism-based
Procedure, shortened: (§1)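 Athymic nude mice carried subcutaneous flank xenografts from 8 million cells. A single intraperitoneal dose of 100 mg/kg was given. After 24 h tumors were explanted, fixed in 5% formalin, paraffin-embedded and HE-stained for microscopic examination of vessels, hemorrhage and necrosis.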

HT-29 [2] = experiment: Cell cycle arrest in combretastatin A-4 resistant human HT-29 cells assessed as accumulation at G1 phase at 100 nM after 24 hrs by propidium iodide staining-based flow cytometry (reference value: 68.1 +/- 0.3%); assay type: functional
Procedure, shortened: (§2)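 HT-29 cells (200,000/well) were treated 24 h with 100 nM indole, 5 μM CA-4 or DMSO. Cells were trypsinized, fixed in 4% formaldehyde (20 min, RT) and permeabilized in 90% ice-cold methanol (30 min). They were immunostained with anti-phospho-histone H3 (Ser10) (5 μg/mL, 37 °C, 1 h) plus an AlexaFluor-488 secondary, then stained with PI/RNase (30 min, 37 °C). Flow cytometry of 10,000 single cells assigned G1/S/G2/M.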

HT-29 [3] = experiment: Induction of cytoskeletal damage in combretastatin A-4 resistant human HT-29 cells xenografted in fertilized white leghorn chicken egg chorioallantoic membrane at 5 nmol after 24 hrs by hematoxylin and eosin staining based stereomicroscopic analysis; assay type: functional, cell-based
Procedure, shortened: (§3)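 Pellets of 1×10^6 HT-29 cells in matrigel/serum-free RPMI placed on the CAM of fertilized eggs for 48 h. Then 5 nmol (100 µL of 50 µM in PBS) applied outside a silicon ring around the pellet; DMSO as control. Imaged by stereomicroscopy after 24 h. Micro-xenografts then explanted, formalin-fixed, paraffin-embedded and HE-stained.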

HT-29 [4] = experiment: Antivascular activity against in combretastatin A-4 resistant human HT-29 cells xenografted in fertilized white leghorn chicken egg chorioallantoic membrane assessed as blood vessel destruction at 5 nmol after 24 hrs by hematoxylin and eosin staining based stereomicroscopic analysis; assay type: functional, cell-based
Procedure, shortened: (§4)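 Pellets of 1 × 10⁶ HT-29 cells in 10 μL of 1:1 matrigel/serum-free RPMI (gelled 30 min, 37 °C) were placed on the CAM of fertilized eggs and left 48 h. Then 100 μL of a 50 μM PBS dilution (5 nmol) was pipetted outside a silicon ring around the pellet; DMSO served as control. After 24 h, stereomicroscopy was done, and micro-xenografts were explanted, formalin-fixed, paraffin-embedded and HE-stained.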

A2780cisR [5] = experiment: Vascular disrupting activity against human A2780cis cells xenografted in athymic nude mouse assessed as discoloration of tumor at 100 mg/kg, ip after 24 hrs; assay type: functional, organism-based
Procedure, shortened: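 Athymic nude mice carried subcutaneous flank xenografts from 8 million cells in PBS. A single intraperitoneal dose of 100 mg/kg was given, and tumor discoloration was photographed 24 h later.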

HT-29 [6] = experiment: Antivascular activity against in combretastatin A-4 resistant human HT-29 cells xenografted in fertilized white leghorn chicken egg chorioallantoic membrane assessed as loss of cell to cell interaction at 5 nmol after 24 hrs by hematoxylin and eosin staining based stereomicroscopic analysis; assay type: functional; procedure, shortened: as §4
Gallus gallus = species on record: Gallus gallus; experiment: Cytotoxicity against fertilized white leghorn chicken egg chorioallantoic membrane microtumor model of CA-4 resistant human HT-29 cells assessed as reduction in embryo vitality at 5 nmol after 24 hrs; assay type: organism-based; conditions: ht-29, 24 h
HT-29 [7] = experiment: Induction of apoptosis in combretastatin A-4 resistant human HT-29 cells xenografted in fertilized white leghorn chicken egg chorioallantoic membrane at 5 nmol after 24 hrs by hematoxylin and eosin staining based stereomicroscopic analysis; assay type: functional, cell-based; procedure, shortened: as §3
HT-29 [8] = experiment: Cell cycle arrest in combretastatin A-4 resistant human HT-29 cells assessed as mitotic cells at 100 nM after 24 hrs by propidium iodide/immunostaining method (reference value: 3.1 to 3.2%); assay type: functional; procedure, shortened: as §2
A2780cisR [9] = experiment: Vascular disrupting activity against human A2780cis cells xenografted in athymic nude mouse assessed as tumor necrosis at 100 mg/kg, ip after 24 hrs by hematoxylin and eosin staining based microscopic analysis; assay type: functional, organism-based; procedure, shortened: as §1
HT-29 [10] = experiment: Cell cycle arrest in combretastatin A-4 resistant human HT-29 cells assessed as mitotic cells at 50 nM after 24 hrs by propidium iodide/immuno-staining method (reference value: 3.1 to 3.2%); assay type: functional
HT-29 [11] = experiment: Cell cycle arrest in combretastatin A-4 resistant human HT-29 cells assessed as accumulation at S phase at 100 nM after 24 hrs by propidium iodide staining-based flow cytometry (reference value: 13.7 +/- 0.3%); assay type: functional; procedure, shortened: as §2
[12] = Cell cycle arrest in human 518A2 cells assessed as apoptotic index ratio at 100 nM after 24 hrs by propidium iodide staining-based flow cytometry relative to control; assay type: functional
Sus scrofa = species on record: Sus scrofa; experiment: Decrease in rate of porcine brain alpha/beta tubulin polymerization at 5 uM measured every 20 sec by microplate reader analysis
1411HP [13] = experiment: Vascular disrupting activity against multidrug resistant human 1411HP cells xenografted in athymic nude mouse assessed as disruption of blood vessel at 100 mg/kg, ip after 24 hrs by hematoxylin and eosin staining based microscopic analysis; assay type: functional, organism-based; procedure, shortened: as §1
Chorioallantoic membrane [14] = experiment: Antivascular activity in fertilized white leghorn chicken egg chorioallantoic membrane assessed as disruption of preformed blood vessel at 2.5 nmol after 12 hrs by stereomicroscopic analysis; assay type: functional, tissue-based; conditions: Gallus gallus
HT-29 [15] = experiment: Cell cycle arrest in combretastatin A-4 resistant human HT-29 cells assessed as accumulation at G1 phase at 50 nM after 24 hrs by propidium iodide staining-based flow cytometry (reference value: 68.1 +/- 0.3%); assay type: functional
A2780cisR [16] = experiment: Antitumor activity against human A2780cis cells xenografted in athymic nude mouse assessed as reduction in tumor growth at 40 mg/kg, ip administered on day 3, 7, 10 and 14; assay type: functional, organism-based
[17] = Cell cycle arrest in human 518A2 cells assessed as accumulation at subG1 phase at 100 nM after 24 hrs by propidium iodide staining-based flow cytometry (reference value: 3.8%); assay type: functional
A2780cisR [18] = experiment: Vascular disrupting activity against human A2780cis cells xenografted in athymic nude mouse assessed as disruption of blood vessel at 100 mg/kg, ip after 24 hrs by hematoxylin and eosin staining based microscopic analysis; assay type: functional, organism-based; procedure, shortened: as §1
518A2 = experiment: Effect on microtubule structure in human 518A2 cells at 100 nM incubated for 24 hrs by DAPI staining based immunofluorescence microscopic analysis; assay type: cell-based
Procedure, shortened: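 518A2 cells (25,000/well) on coverslips treated 24 h with 100 nM. Cells fixed in 4% formaldehyde, permeabilized and blocked (Triton X-100/BSA). Stained with mouse anti-alpha-tubulin (37 °C, 1 h) and AlexaFluor-488 secondary; nuclei counterstained with DAPI (1 µg/mL). Imaged by fluorescence microscopy at 400×.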

Chorioallantoic membrane [19] = experiment: Antivascular activity in fertilized white leghorn chicken egg chorioallantoic membrane assessed as disruption of preformed blood vessel at 5 nmol after 12 hrs by stereomicroscopic analysis; assay type: functional, tissue-based; conditions: Gallus gallus
Procedure, shortened: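 Fertilized white leghorn SPF eggs were incubated to day 5 at 37 °C and 50–60% humidity. A shell window was cut, 6 mm silicon rings were placed on developing CAM vessels, and eggs were incubated another 24 h. Compound (500 μM in PBS; 10 μL = 5 nmol, 20 μL = 10 nmol) or DMSO was pipetted inside the ring. Vessel changes were imaged by stereomicroscope at 0, 12 and 24 h.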

SMILES: COc1cc(-c2ncn(C)c2-c2ccc3c(c2)c(Cl)cn3C)cc(Br)c1OC.Cl
- Activity (1411HP [1]): Active
- Activity (HT-29 [2]): 12%
- Activity (HT-29 [3]): Active
- Activity (HT-29 [4]): Active
- Activity (A2780cisR [5]): Active
- Activity (HT-29 [6]): Active
- Activity (Gallus gallus): Non-toxic
- Activity (HT-29 [7]): Active
- Activity (HT-29 [8]): 77.8%
- Activity (A2780cisR [9]): Active
- Activity (HT-29 [10]): 28%
- Activity (HT-29 [11]): 8%
- Ratio [12]: 4.4
- Activity (Sus scrofa): Active
- Activity (1411HP [13]): Active
- Activity (Chorioallantoic membrane [14]): Active
- Activity (HT-29 [15]): 43.5%
- Activity (A2780cisR [16]): Active
- Activity [17]: 7.4%
- Activity (A2780cisR [18]): Active

SMILES: COc1cc(-c2ncn(C)c2-c2ccc3c(c2)c(Cl)cn3C)cc(OC)c1OC
- Activity (518A2): inactive
- Activity (Chorioallantoic membrane [19]): Active
